{"source": "ChEMBL document CHEMBL1122416", "about": "“An extension of the f-fragment method for the calculation of hydrophobic constants (log P) of conformationally defined systems” (J Med Chem, 1983)"}
{"assay": "(§1) Partition coefficient (logP)", "assay_type": "physicochemical", "settings": "octanol/water", "summary_of_the_method": "(§2)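 Shake-flask partitioning of the neutral amine species between 1-octanol and 0.1 N NaOH. Both phases were analysed by gas chromatography on 10% Apiezon L with 2% KOH on 80-100 mesh Chromosorb WAW. Observed log P was taken from the phase distribution.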"}
{"smiles": "CNC1C2CC[C@H]1c1ccccc12", "note": "(stereo in doubt; 11)", "logP": 2.47}
{"smiles": "NC1C2CC[C@H]1c1ccccc12", "note": "(stereo in doubt; 19)", "logP": 2.08}
{"assay": "as §1", "assay_type": "physicochemical", "settings": "octanol/water; read-out: logP", "summary_of_the_method": "as §2"}
{"smiles": "CCN[C@@H]1CC2C[C@@H]1c1ccccc12", "logP": 2.72}
{"smiles": "CCCN[C@@H]1CC2C[C@@H]1c1ccccc12", "logP": 3.3}
{"smiles": "CN[C@@H]1CC2CC[C@@H]1c1ccccc12", "logP": 2.68}
{"smiles": "N[C@@H]1CC2C[C@@H]1c1ccc(C(F)(F)F)cc12", "logP": 3.21}
{"smiles": "CN[C@@H]1CC2C[C@@H]1c1ccccc12", "logP": 2.41}
{"smiles": "N[C@@H]1CC2O[C@@H]1c1ccccc12", "logP": 0.75}
{"smiles": "N[C@H]1CC2O[C@@H]1c1ccccc12", "logP": 0.4}
{"smiles": "N[C@H]1CC2C[C@@H]1c1ccc(C(F)(F)F)cc12", "logP": 2.91}
{"smiles": "N[C@H]1CC2C[C@@H]1c1ccccc12", "logP": 2}
{"smiles": "CCCN[C@H]1CC2C[C@@H]1c1ccccc12", "logP": 3.13}
{"smiles": "CN[C@@H]1CC2O[C@@H]1c1ccccc12", "logP": 0.91}
{"smiles": "CN[C@H]1CC2C[C@@H]1c1ccccc12", "logP": 2.32}
{"smiles": "N[C@@H]1CC2C[C@@H]1c1ccccc12", "logP": 2.09}
{"smiles": "N[C@H]1CC2CC[C@@H]1c1ccccc12", "logP": 2.29}
{"smiles": "CN[C@H]1CC2O[C@@H]1c1ccccc12", "logP": 0.59}
{"smiles": "N[C@@H]1CC2C[C@@H]1c1cc(C(F)(F)F)ccc12", "logP": 3.19}
{"smiles": "CN[C@H]1CC2CC[C@@H]1c1ccccc12", "logP": 2.59}
{"smiles": "CCN[C@H]1CC2C[C@@H]1c1ccccc12", "logP": 2.62}
{"smiles": "N[C@H]1CC2C[C@@H]1c1cc(C(F)(F)F)ccc12", "logP": 2.85}
{"smiles": "N[C@@H]1CC2CCC1c1ccccc12", "note": "(some centres undefined)", "logP": 2.32}
{"smiles": "CNC1C2CC[C@H]1c1ccccc12", "note": "(stereo in doubt; 13)", "logP": 2.37}
{"smiles": "NC1C2CC[C@H]1c1ccccc12", "note": "(stereo in doubt; 17)", "logP": 2.13}
